Assay results published in ChEMBL document CHEMBL2203191, “Synthesis and biological evaluation of new fluorine substituted derivatives as angiotensin II receptor antagonists with anti-hypertension and anti-tumor effects” (Bioorg Med Chem, 2012).
Active and inactive are the calls of the source. No cut-off for these calls is given here.

Tests used:
[1] = tested on: Rattus norvegicus; experiment: Antihypertensive activity in SHR rat assessed as decrease in mean arterial pressure at 10 mg/kg, po; assay type: functional, Artery
Summary of the method: (§1)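 SHR (250-300 g) or renal hypertensive rats (SD rats, 250-350 g, left renal artery fully ligated under sodium pentobarbital 40 mg/kg; SBP above 160 mmHg selected), 10 per group. Dosed orally at 5 or 10 mg/kg as a suspension in 0.5% sodium carboxymethyl cellulose; vehicle-only negative control. Rats under pentobarbital (40 mg/kg ip) with right carotid cannulated to a pressure transducer; MAP recorded continuously for over 10 h and again at 24 h.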

[2] = tested on: Rattus norvegicus; experiment: Antihypertensive activity in Sprague-Dawley rat renal hypertensive model assessed as decrease in mean arterial pressure at 10 mg/kg, po; assay type: functional, organism-based; design: dose 10 mg/kg; settings: Artery; summary of the method: as §1
[3] = tested on: Rattus norvegicus; experiment: Antihypertensive activity in SHR rat assessed as decrease in mean arterial pressure at 10 mg/kg, po measured for 9 hrs after dosing; assay type: functional, organism-based; design: dose 10 mg/kg; settings: Artery; summary of the method: as §1
[4] = (§2) Displacement of [125I]Angiotensin-2 from angiotensin AT1 receptor in Sprague-Dawley rat VSMC after 60 mins by gamma counting
Summary of the method: (§3)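 VSMCs from SD rat thoracic aorta, grown as explants in DMEM with 15% FBS; passages 3–7 used. Cells incubated with 0.1 nM [125I]Ang II and compound (1 × 10^-6 to 1 × 10^-12 M final) for 60 min at 37 °C. Nonspecific binding set with 1 µM Ang II. After PBS washes, cells lysed in 0.1 M NaOH and counted by gamma counter. IC50 obtained by regression of displacement curves; Ki = IC50/(1+[L]/Kd).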

[5] = organism: Rattus norvegicus; experiment: as §2; summary of the method: as §3
[6] = tested on: Rattus norvegicus; experiment: Cardiotoxicity in SHR rat assessed as effect on heart rate at 10 mg/kg, po; assay type: toxicity, organism-based; design: dose 10 mg/kg, route oral; settings: in vivo
Summary of the method: (§4)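 Heart rate taken in SHR (250-300 g, 10 per group) given 5 or 10 mg/kg orally as a suspension in 0.5% sodium carboxymethyl cellulose, alongside a vehicle control. Monitored under sodium pentobarbital anesthesia (40 mg/kg ip) through a carotid arterial catheter and pressure transducer, continuously for over 10 h and again at 24 h.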

[7] = tested on: Rattus norvegicus; experiment: Cardiotoxicity in SHR rat assessed as effect on heart rate at 5 mg/kg, po; assay type: toxicity, organism-based; design: dose 5 mg/kg, route oral; settings: in vivo; summary of the method: as §4
[8] = tested on: Rattus norvegicus; experiment: Antihypertensive activity in SHR rat assessed as mean arterial pressure at 5 to 10 mg/kg, po; assay type: functional, organism-based; settings: Artery; summary of the method: as §1
[9] = tested on: Rattus norvegicus; experiment: Antihypertensive activity in SHR rat assessed as decrease in mean arterial pressure at 5 to 10 mg/kg, po measured for 8 hrs after dosing; assay type: functional, organism-based; settings: Artery; summary of the method: as §1
[10] = tested on: Rattus norvegicus; experiment: Antihypertensive activity in SHR rat assessed as decrease in mean arterial pressure at 5 mg/kg, po; assay type: functional, Artery; summary of the method: as §1
[11] = tested on: Rattus norvegicus; experiment: Antihypertensive activity in SHR rat assessed as decrease in mean arterial pressure at 5 to 10 mg/kg, po after 3 to 5 hrs; assay type: functional, organism-based; settings: Artery; summary of the method: as §1
[12] = tested on: LNCaP; experiment: Antitumor activity against human LNCAP cells xenografted in athymic nude mouse assessed as relative tumor volume at 10 mg/kg/day dosed on day 8 measured at 4 weeks post implantation by caliper measurement (reference value: 28.34 +/-2.05); assay type: functional
[13] = tested on: Rattus norvegicus; experiment: Antihypertensive activity in Sprague-Dawley rat renal hypertensive model assessed as decrease in mean arterial pressure at 5 mg/kg, po; assay type: functional, organism-based; design: dose 5 mg/kg; settings: Artery; summary of the method: as §1
[14] = tested on: LNCaP; experiment: Cytotoxicity against human LNCAP cells assessed as cell viability at 10 uM after 24 to 96 hrs by MTT assay; assay type: cell-based
Summary of the method: (§5)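 LNCaP cells (1 × 10^5 per well) grown overnight at 37 °C, 5% CO2, then exposed to compound at 10 µM, with or without Ang II (1 × 10^-7 M). Control got medium with 0.05% v/v DMSO. MTT (5 mg/mL stock) added after 24, 48, 72 or 96 h and incubated 4 h at 37 °C; formazan dissolved in DMSO and read at 570 nm.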

[15] = tested on: LNCaP; experiment: Antiproliferative activity against human LNCAP cells assessed as reduction in Ang-2-induced increase in cell viability at 10 uM after 24 to 96 hrs by MTT assay; assay type: functional, cell-based; summary of the method: as §5
[16] = tested on: LNCaP; experiment: Antitumor activity against human LNCAP cells xenografted in athymic nude mouse assessed as relative tumor volume at 5 mg/kg/day dosed on day 8 measured at 4 weeks post implantation by caliper measurement (reference value: 28.34 +/-2.05); assay type: functional
[17] = tested on: Rattus norvegicus; experiment: Antihypertensive activity in SHR rat assessed as decrease in mean arterial pressure at 10 mg/kg, po after 24 hrs; assay type: functional, organism-based; design: dose 10 mg/kg; settings: Artery; summary of the method: as §1
[18] = tested on: Rattus norvegicus; experiment: Antihypertensive activity in SHR rat assessed as decrease in mean arterial pressure at 10 mg/kg, po measured for 7 hrs after dosing; assay type: functional, organism-based; design: dose 10 mg/kg; settings: Artery; summary of the method: as §1
[19] = tested on: Rattus norvegicus; experiment: Antihypertensive activity in SHR rat assessed as decrease in mean arterial pressure at 5 mg/kg, po after 3 hrs; assay type: functional, Artery; summary of the method: as §1
[20] = tested on: Rattus norvegicus; experiment: Antihypertensive activity in SHR rat assessed as decrease in mean arterial pressure at 10 mg/kg, po after 3 hrs; assay type: functional, Artery; summary of the method: as §1

Compound | IC50 [4] [nM] | Ki [4] [nM] | inhibition [5] | Activity [1] [mmHg] | Activity [2] | Activity [6] | Activity [7] | Activity [8] | further results
CCCCC1=NC2(CCCC2)C(=O)N1Cc1ccc(-c2ccc(F)cc2C(=O)O)cc1 | 9.98 | 6.75 | Dose-dependent effect | – | – | Non-toxic | Non-toxic | inactive | –
CCCCc1nc(Cl)c(CO)n1Cc1ccc(-c2ccc(F)cc2C(=O)O)cc1 | 4.11 | 3.78 | Dose-dependent effect | 25 | Active | Non-toxic | Non-toxic | – | Activity [9]: Active; Activity [10]: 18 mmHg
CCCC(=O)N(Cc1ccc(-c2ccc(F)cc2C(=O)O)cc1)[C@H](C(=O)O)C(C)C | 0.584 | 0.42 | Dose-dependent effect | 42 | Active | Non-toxic | Non-toxic | – | Activity [11]: Active; Ratio [12]: 12.39; Activity [13]: Active; Activity [14]: Non-toxic; Activity [15]: Active; Activity [10]: 27 mmHg; Ratio [16]: 17.44; Activity [17]: Active
CCCCc1nc(Cl)c(C(=O)O)n1Cc1ccc(-c2ccc(F)cc2C(=O)O)cc1 | 26.1 | 17.6 | Dose-dependent effect | – | – | Non-toxic | Non-toxic | inactive | –
CCCCc1nc(Cl)c(CO)n1Cc1ccc(-c2ccccc2-c2nn[nH]n2)cc1 [LOSARTAN] | – | – | – | – | – | Non-toxic | – | – | Activity [14]: Non-toxic
CCCCc1nc(Cl)c(CO)n1Cc1ccc(-c2ccccc2-c2nnn[nH]2)cc1 [LOSARTAN] | 1.64 | 1.41 | Dose-dependent effect | 27 | Active | – | – | – | Ratio [12]: 15.75; Activity [15]: Active; Ratio [16]: 21.44; Activity [18]: Active

The next lines start with results.

IC50 [4] [nM] | Ki [4] [nM] | inhibition [5] | Compound | Activity [1] [mmHg] | Activity [2] | Activity [6] | Activity [7] | Activity [8] | further results
2.64 | 2.08 | Dose-dependent effect | CCCCC(=O)N(Cc1ccc(-c2ccccc2-c2nnn[nH]2)cc1)[C@H](C(=O)O)C(C)C [VALSARTAN] | 28 | Active | Non-toxic | – | – | Activity [3]: Active
3.11 | 2.75 | Dose-dependent effect | CCCCC1=NC2(CCCC2)C(=O)N1Cc1ccc(-c2ccccc2-c2nnn[nH]2)cc1 [IRBESARTAN] | – | – | – | – | – | –
13.5 | 9.11 | Dose-dependent effect | CCCCc1nc(Cl)c(C(=O)O)n1Cc1ccc(-c2cc(F)c(F)cc2C(=O)O)cc1 | – | – | Non-toxic | Non-toxic | inactive | –
13.6 | 9.17 | Dose-dependent effect | CCCCc1nc(Cl)c(C(=O)O)n1Cc1ccc(-c2cc(F)ccc2C(=O)O)cc1 | – | Active | Non-toxic | Non-toxic | – | Activity [9]: Active; Activity [19]: 23 mmHg; Activity [20]: 32 mmHg
